The results in this text go back to ChEMBL document CHEMBL1134797, “Synthesis and structural studies of aza analogues of functionalized amino acids: new anticonvulsant agents” (2001).

Structures are written as SMILES. Some results are limits rather than exact numbers.

Assay [1] deals with Mus musculus. The experiment in a line: Evaluated against Maximal electroshock seizure test in mice after ip administration. It is filed as functional. An outline of the steps:
(§1)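 Given intraperitoneally to mice. […] Seizure protection scored in the maximal electroshock test or against subcutaneous pentylenetetrazole (Metrazol). Neurologic toxicity scored on the rotorod.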

Assay [2] concerns Mus musculus. The assay can be described thus: Evaluated against neurological toxicity determined from the rotarod test in mice after ip administration. It is filed as functional. An outline of the steps:
as §1
Background: In the rotarod test animals must keep their balance on a rotating rod.

The nature of assay [3]: Protective index (TD50/ED50) value of the compound. It is filed as functional. In short, it runs like this:
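Protective index taken as rotorod TD50 divided by maximal electroshock ED50, both in mg/kg and both from dose–effect data at the time of peak effect.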

The subject of assay [4] is Mus musculus. The experiment in a line: Tested against subcutaneous pentylenetetrazole (Metrazol) seizure test in mice after ip administration. The assay is classed as functional. In short, it runs like this:
as §1

Assay [5] has as its system Rattus norvegicus. The experiment in a line: Evaluated against Maximal electroshock seizure test in rat after po administration. In general terms: Protection in the maximal electroshock model is a classic sign of anticonvulsant action.
The subject of assay [6] is Rattus norvegicus. The experiment in a line: Evaluated against neurological toxicity determined from the rotarod test in rat after po administration.

In general, ED50 refers to the dose that gives a 50% effect, or the effect in half of the subjects. By TD50 is commonly meant the dose at which the toxic effect under study appears in half of the subjects. Turning to `CCC1(c2ccccc2)C(=O)NC(=O)NC1=O` [PHENOBARBITAL], the 50% effect level with Mus musculus [1] (ED50) was put at a dose of 22 mg/kg. The compound also gave a TD50 with Mus musculus [2] of 69 mg/kg. In addition, the PI in assay [3] is 3.1.

In the case of `CC(=O)NN(C(=O)NCc1ccccc1)c1ncccn1`, the median effective dose (ED50) is over 100 mg/kg in the assay on Mus musculus [1], over 300 mg/kg with Mus musculus [4] and about 30 mg/kg in the assay with Rattus norvegicus [5]. Besides, the TD50 in the assay on Mus musculus [2] was over 100 mg/kg; in the assay on Rattus norvegicus [6], over 30 mg/kg.

With `CC(=O)NN(C(=O)NCc1ccccc1)c1nccs1`, the values for the ED50 in the assay on Mus musculus [1], with Mus musculus [4] and with Rattus norvegicus [5] were 22 mg/kg, over 200 mg/kg and 6.2 mg/kg, respectively. Also, the results for the TD50 in the assay with Mus musculus [2] and in the assay with Rattus norvegicus [6] were 120 mg/kg and over 250 mg/kg, respectively. Further, the PI in assay [3] came to 5.4.

Turning to `CC(=O)NN(C(=O)NCc1ccccc1)c1ccccn1`, the ED50 with Mus musculus [1] was over 30 mg/kg; with Mus musculus [4], over 100 mg/kg; in the assay on Rattus norvegicus [5], under 30 mg/kg. Further, the TD50 was over 100 mg/kg in the assay with Mus musculus [2] and over 30 mg/kg with Rattus norvegicus [6].

As to `CC(=O)NNC(=O)NCc1ccccc1`, the ED50 with Mus musculus [1] is over 100 mg/kg; in the assay on Mus musculus [4], over 300 mg/kg; with Rattus norvegicus [5], 95 mg/kg. Also, the TD50 in the assay on Mus musculus [2] and in the assay on Rattus norvegicus [6] was over 160 mg/kg each time.

Regarding `CC(=O)NN(C)C(=O)NCc1ccccc1`, the ED50 in the assay with Mus musculus [1] was 89 mg/kg; in the assay with Mus musculus [4], over 300 mg/kg; in the assay with Rattus norvegicus [5], over 30 mg/kg. Moreover, the TD50 was over 500 mg/kg in the assay on Mus musculus [2] and over 30 mg/kg with Rattus norvegicus [6]. The compound also yielded a PI in assay [3] of over 5.6.

As to `O=C1NC(=O)C(c2ccccc2)(c2ccccc2)N1` [PHENYTOIN], the ED50 is 6.5 mg/kg in the assay with Mus musculus [1] and 23 mg/kg in the assay with Rattus norvegicus [5]. In the assay on Mus musculus [2], the TD50 turned out to be 43 mg/kg. Besides, the PI in assay [3] worked out at 6.6.

`CCCC(CCC)C(=O)O` [VALPROIC ACID]: the median effective dose (ED50) in the assay with Mus musculus [1] stood at 290 mg/kg; with Rattus norvegicus [5] it was 400 mg/kg. The compound further returned a TD50 in the assay with Mus musculus [2] of 480 mg/kg. Moreover, in assay [3], the PI was 1.3.

`CC(=O)NN(C(=O)NCc1ccccc1)c1ccccc1`: the ED50 with Mus musculus [1] is over 30 mg/kg; in the assay on Mus musculus [4], over 300 mg/kg; with Rattus norvegicus [5] it was over 30 mg/kg. For the same compound, the TD50 with Mus musculus [2] is over 100 mg/kg; with Rattus norvegicus [6] it was over 30 mg/kg.
